Measured values published in ChEMBL document CHEMBL1148073, “Cytotoxic diterpenoids from Isodon megathyrsus” (1994).
Values after ≈ are worked out from the molar mass of the structure shown. Active and inactive are the calls of the source. The calls are words filed in the database; no cut-off is given here.

Legend:
Lu1 = test: Cytotoxicity against human Lu1 cells after 3 days by SRB assay; format: functional; conditions: Lu1, 72 h, read-out: ED50 (the source's name)
[1] = Cytotoxicity against human KBVIN cells in presence of 1 ug/ml vinblastine after 3 days by SRB assay; format: functional; conditions: 72 h, read-out: ED50 (the source's name)
[2] = Cytotoxicity against human KBVIN cells after 3 days by SRB assay; format: functional; conditions: 72 h, read-out: ED50 (the source's name)
ASK = test: Cytotoxicity against human ASK cells after 3 days by SRB assay; format: functional, cell-based
Outline: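 ASK cell line: human astrocytoma.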

LNCaP = test: Cytotoxicity against human LNCAP cells after 3 days by SRB assay; format: functional; conditions: 72 h, read-out: ED50 (the source's name)
KB = test: Cytotoxicity against human KB cells after 3 days by SRB assay; format: functional; conditions: 72 h, read-out: ED50 (the source's name)
ZR-75-1 = test: Cytotoxicity against human ZR-75-1 cells after 3 days by SRB assay; format: functional; conditions: ZR-75-1, 72 h, read-out: ED50 (the source's name)
Plasmodium falciparum = test: Antimalarial activity against Plasmodium falciparum by [3H]hypoxanthine uptake; format: functional, organism-based
[3] = biological target: Human immunodeficiency virus type 1 reverse transcriptase (Human immunodeficiency virus 1) (UniProt Q72547); test: Inhibition of HIV1 reverse transcriptase

SMILES	EC50 (Lu1) [µg/mL]	EC50 [1] [µg/mL]	EC50 [2] [µg/mL]	ED50 (ASK)	EC50 (LNCaP) [µg/mL]	EC50 (KB) [µg/mL]	EC50 (ZR-75-1) [µg/mL]	Activity (Plasmodium falciparum)	Activity [3]
COc1cc2c(c(OC)c1OC)-c1ccc(OC)c(=O)cc1[C@@H](NC(C)=O)CC2 [COLCHICINE]	0.2 (≈ 0.501 µM)	0.6	3.5 (≈ 8.76 µM)	Active	0.06 (≈ 0.15 µM)	0.2 (≈ 0.501 µM)	0.1 (≈ 0.25 µM)	–	–
Cc1c2ccncc2c(C)c2c1[nH]c1ccccc12 [ELLIPTECINE]	0.2 (≈ 0.812 µM)	0.2	0.3 (≈ 1.22 µM)	inactive	0.8 (≈ 3.25 µM)	0.04 (≈ 0.162 µM)	0.9 (≈ 3.65 µM)	–	–
C=C1C(=O)[C@]23[C@H](O)[C@H]1CC[C@H]2[C@@]12CO[C@@]3(O)C[C@@H]1C(C)(C)CC[C@@H]2O [MEGATHYRIN A]	3.4 (≈ 9.76 µM)	8.9	19.1 (≈ 54.8 µM)	inactive	1.8 (≈ 5.17 µM)	1.1 (≈ 3.16 µM)	1.8 (≈ 5.17 µM)	inactive	inactive
C=C1C(=O)[C@]23[C@H](O)[C@H]1CC[C@H]2[C@@]12CO[C@@]3(O)C[C@@H]1C(C)(C)CC[C@@H]2OC(C)=O [RABDOCOETSIN B]	0.5 (≈ 1.28 µM)	7.2	> 20	inactive	0.6 (≈ 1.54 µM)	0.3 (≈ 0.768 µM)	0.8 (≈ 2.05 µM)	inactive	inactive
C=C1C(=O)[C@]23C[C@H]1C[C@H](O)[C@H]2[C@@]12CO[C@@]3(O)C[C@@H]1C(C)(C)CC[C@@H]2O [RABDOCOETSIN C]	0.4 (≈ 1.15 µM)	> 20	> 20	inactive	0.7 (≈ 2.01 µM)	0.6 (≈ 1.72 µM)	1 (≈ 2.87 µM)	inactive	inactive
C=C1C(=O)[C@]23C[C@H]1C[C@H](OC(C)=O)[C@H]2[C@@]12CO[C@@]3(O)C[C@@H]1C(C)(C)CC[C@@H]2O [RABDOCOETSIN D]	0.9 (≈ 2.3 µM)	12.1	9.5 (≈ 24.3 µM)	inactive	0.8 (≈ 2.05 µM)	0.5 (≈ 1.28 µM)	0.8 (≈ 2.05 µM)	inactive	inactive
